ChEMBL document CHEMBL1134778, “Amino acid phosphoramidate monoesters of 3'-azido-3'-deoxythymidine: relationship between antiviral potency and intracellular metabolism” (J Med Chem, 2001)

How the values were obtained:
Homo sapiens [1] = species: Homo sapiens; assay: Inhibition of Phosphoramidase activity with AZT L-amino acid carbamates; type: functional; conditions: concentration not given here
In short: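 CEM cells (1.5 × 10^8) sonicated in 1 mL 20 mM Tris-HCl, 500 mM NaCl, pH 7.5. Whole lysate incubated 45 min at 37 °C with phosphoramidate (from 10 mM water stock) and carbamate (from 10 mM DMSO stock), then stopped with methanol. AZT-MP quantified by RP-HPLC-RIA against a no-carbamate control. Mean of two experiments.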

CCRF-CEM [2] = assay: Effective concentration of required to inhibit the replication of HIV-1 BY 50% in CEM cells; type: functional, cell-based; conditions: Homo sapiens
In short: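 PHA-stimulated CEM cells infected 3 h at 37 °C with LAI/HIV-1 (10 000 DPM RT activity/10^6 cells), then washed. Resuspended at 2.5 × 10^5 cells/mL in medium with 10 U/mL IL-2. Drugs in ddH2O added to duplicate or triplicate cultures. Held 6 days at 37 °C; supernatant p24 measured by ELISA.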

CCRF-CEM [3] = assay: Concentration required to kill 50% of CEM cells; type: functional, cell-based; conditions: Homo sapiens
In short: (§1)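 Uninfected PHA-stimulated PBMCs or CEM cells plated at 2.5 × 10^5 cells/well with diluted drug. Incubated 6 days at 37 °C, 10% CO2. XTT/PMS added and incubated 4 h at 37 °C. Absorbance read at 450 nm, 630 nm reference.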

Homo sapiens [4] = species: Homo sapiens; assay: Effective concentration of required to inhibit the replication of HIV-1 BY 50% in PMBCs from donor 1; type: functional, organism-based
Homo sapiens [5] = species: Homo sapiens; assay: Effective concentration of required to inhibit the replication of HIV-1 BY 50% in PMBCs from donor 2; type: functional, organism-based
Homo sapiens [6] = species: Homo sapiens; assay: Effective concentration required to inhibit the replication of HIV-1 by 50% in PMBCs in the absence of thymidine; type: functional, organism-based
Homo sapiens [7] = species: Homo sapiens; assay: Effective concentration required to inhibit the replication of HIV-1 by 50% in PMBCs in the presence of thymidine; type: functional, organism-based
Homo sapiens [8] = species: Homo sapiens; assay: Effective concentration required to inhibit the replication of HIV-1 in activated PBMCs; type: functional, organism-based
In short: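 PBMCs held 2 days either resting (no PHA, no IL-2) or with 10 μg/mL PHA, then IL-2 10 U/mL. Nonadherent cells infected with LAI/HIV-1 (5000 DPM/10^6 cells) for 3 h and washed. Plated at 2.5 × 10^5 cells/mL, compounds added in triplicate, 6 days at 37 °C. Supernatant RT activity measured; proviral gag DNA by PCR normalised to IFN-β1.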

Homo sapiens [9] = species: Homo sapiens; assay: Effective concentration required to inhibit the replication of HIV-1 with 2 hr pretreatment of activated PBMCs; type: functional, organism-based
In short: (§2)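 Uninfected PHA-stimulated PBMCs (2.5 × 10^5 cells/mL) given compound in ddH2O in triplicate for 2 h at 37 °C, then LAI/HIV-1 (5000 DPM/10^6 cells) added. In parallel cultures, cells were infected 3 h first and then treated. After 6 days at 37 °C, supernatant RT activity measured.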

Homo sapiens [10] = species: Homo sapiens; assay: Effective concentration required to inhibit the replication of HIV-1 with no pretreatment of activated PBMCs; type: functional, organism-based; in short: as §2
[11] = Inhibition of AZT-MP production by cell free extracts of CEM cells; type: functional, Homo sapiens, CCRF-CEM; set-up: unit not given here
In short: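 CEM cells (1.5 × 10^8) sonicated in 1 mL 20 mM Tris-HCl, 500 mM NaCl, pH 7.5. Lysate incubated with phosphoramidate and carbamate, each added from 10 mM stock, for 45 min at 37 °C, then stopped with methanol. AZT-MP quantified by RP-HPLC-RIA against a no-carbamate control. Mean of two experiments.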

U1 = assay: Antiviral activity was determined in chronically infected U1 cell line with HIV-1; type: functional, cell-based; conditions: Homo sapiens
In short: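 HIV-1 chronically infected U1 cells (1.5 × 10^5 cells/well) in RPMI 1640 with 10% FBS and 10 ng/mL TNF-α. Compound in ddH2O added to duplicate cultures. Incubated 48 h at 37 °C, 5% CO2. Supernatant p24gag measured by ELISA; XTT assay run on the remaining culture.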

Homo sapiens [12] = species: Homo sapiens; assay: Concentration required to kill 50% of PBMCs; type: functional, organism-based; in short: as §1
[13] = system: Human immunodeficiency virus 1; assay: Concentration required to inhibit the production of proviral DNA in unactivated PBMCs
Homo sapiens [14] = species: Homo sapiens; assay: Effective concentration required to inhibit the replication of HIV-1 by 50% in PMBCs from donor 1; type: functional, organism-based
Homo sapiens [15] = species: Homo sapiens; assay: Effective concentration required to inhibit the replication of HIV-1 by 50% in PMBCs from donor 2; type: functional, organism-based
[16] = system: Human immunodeficiency virus 1; assay: Concentration required to inhibit HIV-1 replication by 50% in activated PBMCs
Homo sapiens [17] = species: Homo sapiens; assay: (§3) Intracellular of AZT-TP concentrations in LAI/HIV-1 infected PMBCs was determined at a conc of 10 uM); type: functional, organism-based
In short: (§4)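 PHA-stimulated, LAI/HIV-1-infected PBMCs (donor 2) at 10^6 cells/mL, triplicate, given 10 µM compound ± 50 µM thymidine for 18 h at 37 °C. Cells washed, extracted in 60% methanol overnight at −20 °C, dried and reconstituted. AZT-TP quantified by inhibition of recombinant HIV-1 RT (poly(rA)-oligo(dT), 3H-TTP, 2 h at 37 °C) relative to AZT-TP standards; pmol/10^6 cells.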

Homo sapiens [18] = species: Homo sapiens; assay: as §3; type: functional, organism-based; in short: as §4; remark: listed apart in the source

Row | Structure (SMILES) | IC50 (CCRF-CEM [3]) [µM] | EC50 (Homo sapiens [4]) [µM] | EC50 (Homo sapiens [5]) [µM] | EC50 (Homo sapiens [6]) [µM] | EC50 (Homo sapiens [7]) [µM] | Activity [11] | IC50 (Homo sapiens [12]) [µM] | IC100 [13] [µM] | other results
1 | COC(=O)[C@H](Cc1ccccc1)NC(=O)OC[C@H]1O[C@@H](n2cc(C)c(=O)[nH]c2=O)C[C@@H]1N=[N+]=[N-].COC(=O)[C@H](Cc1ccccc1)NP(=O)(O)OC[C@H]1O[C@@H](n2cc(C)c(=O)[nH]c2=O)C[C@@H]1N=[N+]=[N-] [listing 1 of 2 here] |  |  |  |  |  |  |  |  | inhibition (Homo sapiens [1]): 99.6%
2 | COC(=O)[C@H](Cc1ccccc1)NP(=O)(O)OC[C@H]1O[C@@H](n2cc(C)c(=O)[nH]c2=O)C[C@@H]1N=[N+]=[N-] | > 100 | 30 | 15 | 15 | > 100 | 6.3 | > 100 | >100 | EC50 (CCRF-CEM [2]): < 0.001 µM; EC50 (Homo sapiens [8]): > 100 µM; EC50 (Homo sapiens [9]): 1 µM; EC50 (Homo sapiens [10]): 15 µM; EC50 (U1): 25 µM
3 | COC(=O)[C@@H](Cc1ccccc1)NP(=O)(O)OC[C@H]1O[C@@H](n2cc(C)c(=O)[nH]c2=O)C[C@@H]1N=[N+]=[N-] | > 100 | 0.089 | 0.08 |  |  |  | > 100 |  | 
4 | COC(=O)[C@H](Cc1ccccc1)NC(=O)OC[C@H]1O[C@@H](n2cc(C)c(=O)[nH]c2=O)C[C@@H]1N=[N+]=[N-].COC(=O)[C@H](Cc1ccccc1)NP(=O)(O)OC[C@H]1O[C@@H](n2cc(C)c(=O)[nH]c2=O)C[C@@H]1N=[N+]=[N-] [listing 2 of 2 here] |  |  |  |  |  | 0.03 |  |  | 
5 | CNC(=O)[C@@H](Cc1ccccc1)NP(=O)(O)OC[C@H]1O[C@@H](n2cc(C)c(=O)[nH]c2=O)C[C@@H]1N=[N+]=[N-] | > 100 | 0.9 | 0.1 |  |  |  | > 100 |  | 
6 | COC(=O)[C@H](C)NP(=O)(O)OC[C@H]1O[C@@H](n2cc(C)c(=O)[nH]c2=O)C[C@@H]1N=[N+]=[N-] | > 100 | 0.05 | 0.03 |  |  |  | > 100 |  | 
7 | COC(=O)[C@@H](NP(=O)(O)OC[C@H]1O[C@@H](n2cc(C)c(=O)[nH]c2=O)C[C@@H]1N=[N+]=[N-])C(C)C | > 100 |  |  | 0.35 | 30 |  | > 100 | 0.1 | EC50 (Homo sapiens [14]): 1.3 µM; EC50 (Homo sapiens [15]): 0.9 µM; EC50 [16]: 0.35 µM
8 | Cc1cn([C@H]2C[C@H](N=[N+]=[N-])[C@@H](CO)O2)c(=O)[nH]c1=O [ZIDOVUDINE] |  | 0.006 | 0.007 | 0.007 | 0.3 |  | > 100 | 0.01 | EC50 (CCRF-CEM [2]): < 0.001 µM; Concentration (pM (10e6*cells)-1) (Homo sapiens [17]): 0.69; Concentration (pM (10e6*cells)-1) (Homo sapiens [18]): 1.37; EC50 (Homo sapiens [9]): 0.015 µM; EC50 (Homo sapiens [10]): 0.01 µM; EC50 (U1): 25 µM; EC50 [16]: 0.01 µM
9 | COC(=O)[C@@H](Cc1c[nH]c2ccccc12)NP(=O)(O)OC[C@H]1O[C@@H](n2cc(C)c(=O)[nH]c2=O)C[C@@H]1N=[N+]=[N-].COC(=O)[C@H](Cc1c[nH]c2ccccc12)NC(=O)OC[C@H]1O[C@@H](n2cc(C)c(=O)[nH]c2=O)C[C@@H]1N=[N+]=[N-] |  |  |  |  |  | 2.56 |  |  | 
